Reference: ChEMBL document CHEMBL1154181 (J Med Chem, 2009)

Experiments:
Mus musculus [1] = test: Ratio of compound ED50 to morphine ED50 for antinociceptive activity against radiant heat-induced nociception in icv dosed CD1 mouse; format: functional
In short: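 Male CD-1 mice (25–30 g) given the compound or morphine hydrochloride into the right lateral ventricle. Tail flick used radiant heat focused 3–4 cm from the tail tip, with a 15 s cutoff, and latency was read at 15–120 min. %MPE was made quantal at peak time. ED50 came from at least four groups of six mice, and both ED50s were obtained the same way.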

[2] = target: T1, Alpha-1A adrenergic receptor (Rattus norvegicus, UniProt P43140); test: Displacement of [3H]prazosin from adrenergic alpha1A receptor in Wistar rat submaxillary gland after 60 mins; format: tissue-based
T1 sequence (P43140 whole entry): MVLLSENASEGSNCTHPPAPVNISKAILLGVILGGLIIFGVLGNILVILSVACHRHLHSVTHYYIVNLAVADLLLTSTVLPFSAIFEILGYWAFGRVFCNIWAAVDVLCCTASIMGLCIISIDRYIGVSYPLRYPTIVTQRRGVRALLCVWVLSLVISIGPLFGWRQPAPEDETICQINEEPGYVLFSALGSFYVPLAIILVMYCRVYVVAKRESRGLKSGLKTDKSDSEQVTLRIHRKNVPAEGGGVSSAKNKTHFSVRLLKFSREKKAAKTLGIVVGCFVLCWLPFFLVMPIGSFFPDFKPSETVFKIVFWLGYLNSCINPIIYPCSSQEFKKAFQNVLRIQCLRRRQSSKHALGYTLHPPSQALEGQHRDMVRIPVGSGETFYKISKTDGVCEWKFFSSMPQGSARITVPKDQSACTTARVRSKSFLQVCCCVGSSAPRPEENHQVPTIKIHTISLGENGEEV

[3] = target: T2, Alpha-1B adrenergic receptor (Rattus norvegicus, UniProt P15823); test: Displacement of [3H]prazosin from adrenergic Alpha-1B receptor in Wistar rat liver membrane after 60 mins; format: cell membranes
T2 sequence (P15823 whole entry): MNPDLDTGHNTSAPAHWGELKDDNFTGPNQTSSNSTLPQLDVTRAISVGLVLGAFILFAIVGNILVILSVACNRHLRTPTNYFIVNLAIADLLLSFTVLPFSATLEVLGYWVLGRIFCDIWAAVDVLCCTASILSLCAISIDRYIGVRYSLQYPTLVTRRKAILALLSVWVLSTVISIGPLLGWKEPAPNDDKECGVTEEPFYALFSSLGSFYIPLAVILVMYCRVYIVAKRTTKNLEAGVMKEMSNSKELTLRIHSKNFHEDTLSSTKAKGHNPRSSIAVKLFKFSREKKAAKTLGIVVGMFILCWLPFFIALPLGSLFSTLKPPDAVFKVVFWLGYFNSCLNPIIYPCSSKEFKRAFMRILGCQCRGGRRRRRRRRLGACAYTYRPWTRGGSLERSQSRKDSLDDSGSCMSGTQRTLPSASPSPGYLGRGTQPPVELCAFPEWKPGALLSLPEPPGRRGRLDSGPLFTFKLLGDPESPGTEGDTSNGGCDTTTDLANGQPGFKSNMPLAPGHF

[4] = target: T3, Alpha-1A adrenergic receptor (Rattus norvegicus) (UniProt P43140); test: Inhibition of [3H]prazosin binding to adrenergic alpha1A receptor in Wistar rat submaxillary gland at 10 uM after 60 mins
T3 sequence (whole entry): T1 sequence (P43140 whole entry)
In short: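 Wistar rat submaxillary gland membranes with 0.25 nM [3H]-prazosin. Nonspecific binding defined by 10 μM phentolamine. Buffer 50 mM Tris-HCl pH 7.4, 0.5 mM EDTA. Incubated 60 min at 25 °C, then filtered and counted. Duplicate; 1% DMSO final.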

Mus musculus [5] = test: Antinociceptive activity in sc dosed mouse assessed as reduction in number of noxious stimulus-induced writhes; format: functional
Mus musculus [6] = test: Antinociceptive activity against radiant heat-induced nociception in po dosed CD1 mouse assessed as increase in tail withdrawal latency measured after 15 to 120 mins postdose by tail flick test in presence of 2 mg/kg, ip nicotinic receptor antagonist mecamylamine hydrochloride administered 30 mins before compound infusion; format: functional
In short: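 Antagonist given ip 30 min before oral dosing (naloxone 1, mecamylamine 2, yohimbine 2, CGP 35348 50 mg/kg). Tail flick with radiant heat at the tail tip, cut-off 15 s; latencies at 15–120 min converted to %MPE. Peak-time quantal response (≥50% MPE); ED50 from at least four groups of six male CD-1 mice.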

Mus musculus [7] = test: (§1) Antinociceptive activity against thermal nociception in po dosed CD1 mouse assessed as increase in latency period to elicit jumping or hind paw licking measured after 15 to 90 mins postdose by hot plate method in presence of 1 mg/kg, ip opioid receptor antagonist naloxone hydrochloride administered 30 mins before compound infusion; format: functional
In short: (§2)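 Antagonist given ip 30 min before oral dosing (naloxone 1, mecamylamine 2, yohimbine 2, CGP 35348 50 mg/kg). Hot plate at 48.5 ± 0.1 °C inside a cylinder, cut-off 60 s; latencies at 15–90 min as %MPE. Peak-time quantal response (≥50% MPE); ED50 from at least four groups of six male CD-1 mice.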

Mus musculus [8] = test: as §1, with “of 50” for “of 1”, “ip GABAB” for “ip opioid”, “antagonist CGP 35348” for “antagonist naloxone hydrochloride”; format: functional; in short: as §2
Mus musculus [9] = test: as §1, with “of 2” for “of 1”, “ip nicotinic” for “ip opioid”, “antagonist mecamylamine” for “antagonist naloxone”; format: functional; in short: as §2
Mus musculus [10] = test: Antinociceptive activity against thermal nociception in po dosed CD1 mouse assessed as latency period to elicit jumping or hind paw licking at 1 mg/kg, po measured after 15 to 90 mins postdose by hot plate method; format: functional
In short: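 Male CD-1 mice (25–30 g), dosed orally at 1 mg/kg. Tail flick: radiant heat focused 3–4 cm from the tail tip, cut-off 15 s at 15 V. Hot plate: 48.5 ± 0.1 °C, licking, paw jerk or jump, cut-off 60 s. Baseline is the mean of three readings 15 min apart. Latency followed to 120 min (tail) or 90 min (plate); data as %MPE.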

Mus musculus [11] = test: Antinociceptive activity against radiant heat-induced nociception in CD1 mouse assessed as tail withdrawal latency at 1 mg/kg, po measured after 15 to 120 mins postdose by tail flick test in presence of 0.1 to 1 mg/kg, ip alpha-1-adrenergic receptor antagonist prazosin administered 15 mins before compound infusion; format: functional
In short: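 Male CD-1 mice given prazosin ip (0.1 or 1 mg/kg) 15 min before oral dosing at 1 mg/kg. Tail flick: radiant heat 3–4 cm from the tail tip, cut-off 15 s. Hot plate: 48.5 °C, cut-off 60 s. Baseline is the mean of three readings 15 min apart. Latency followed over time and expressed as %MPE.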

[12] = target: T4, Alpha-1B adrenergic receptor (Rattus norvegicus) (UniProt P15823); conditions: Wistar, Liver, Membrane, 10 uM
T4 sequence (whole entry): T2 sequence (P15823 whole entry)

IC50 [2]: 56 nM
IC50 [3]: 102 nM
Emax [4]: 101%
Emax [12]: 99%
Structure (SMILES): C=Cc1c(C)nn(CCCN2CCN(c3ccc(C)cc3)CC2)c(=O)c1N
Ratio ED50 (Mus musculus [1]): 3
ED50 (Mus musculus [5]): 2.5 mg/kg
ED50 (Mus musculus [6]): 2.3 mg/kg
ED50 (Mus musculus [7]): 1.1 mg/kg
ED50 (Mus musculus [8]): 0.6 mg/kg
ED50 (Mus musculus [9]): 0.7 mg/kg
Activity (Mus musculus [10]): 30 min
Activity (Mus musculus [11]): 120 min
